Data as given in ChEMBL document CHEMBL1944580, “Synthesis of novel sulfonamide-1,2,4-triazoles, 1,3,4-thiadiazoles and 1,3,4-oxadiazoles, as potential antibacterial and antifungal agents. Biological evaluation and conformational analysis studies” (2012).
Converted amounts (≈) assume the structure as drawn.

The compounds below were run on Micrococcus flavus (assay: Antibacterial activity against Micrococcus flavus ATCC 10240 treated for 24 hrs followed by sub-cultivated for 72 hrs by micro dilution method). Conditions: not given.
Format: functional
Procedure, shortened: (§1)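 2 µl from each well was serially subcultured into 100 µl fresh broth per well and incubated a further 72 h. MBC is the lowest concentration with no visible growth, taken as 99.5% killing of the original inoculum. Streptomycin and ampicillin were the positive controls.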

SMILES | MBC [µM]
CCNc1nnc(Cc2cc(OC)c(OC)cc2S(=O)(=O)N(C)C)o1 | 540 (≈ 200 µg/mL)

What follows are compounds tested on Salmonella typhimurium (assay: Antibacterial activity against Salmonella Typhimurium ATCC 13311 treated for 24 hrs followed by sub-cultivated for 72 hrs by micro dilution method). Conditions: Salmonella enterica.
Format: functional, Salmonella enterica subsp. enterica serovar Typhimurium
Procedure, shortened: as §1

SMILES | MBC [µM]
CCNc1nnc(Cc2cc(OC)c(OC)cc2S(=O)(=O)N(C)C)o1 | 270 (≈ 100 µg/mL)

The compounds below were run on Fulvia fulva (assay: Antifungal activity against Fulvia fulva treated for 72 hrs followed by sub-cultivated for 5 days by serial dilution method). Conditions: not given.
Format: functional
Procedure, shortened: (§2)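 MFC obtained after the 72 h, 28 °C malt-broth microdilution (spore inoculum about 1.0 × 10^5 per well, compounds from 1 mg/ml DMSO). 2 µl was serially subcultured into 100 µl broth per well and incubated a further 5 days at 28 °C. MFC is the lowest concentration with no visible growth, taken as 99.5% killing of the original inoculum.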

SMILES | MFC [µM]
CCNc1nnc(Cc2cc(OC)c(OC)cc2S(=O)(=O)N(C)C)o1 | 270 (≈ 100 µg/mL)

Each compound was assayed on Listeria monocytogenes (assay: Antibacterial activity against Listeria monocytogenes NCTC 7973 treated for 24 hrs followed by sub-cultivated for 72 hrs by micro dilution method). Conditions: not given.
Format: functional
Procedure, shortened: as §1

SMILES | MBC [µM]
CCNc1nnc(Cc2cc(OC)c(OC)cc2S(=O)(=O)N(C)C)o1 | 540 (≈ 200 µg/mL)

What follows are compounds tested on Salmonella typhimurium (assay: Antibacterial activity against Salmonella Typhimurium ATCC 13311 after 24 hrs by micro dilution method). Conditions: Salmonella enterica, ATCC 13311, 24 h.
Format: functional, Salmonella enterica subsp. enterica serovar Typhimurium
Procedure, shortened: (§3)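 Microdilution MIC in 96-well plates. Bacterial suspensions adjusted in sterile saline to 1.0 × 10^5 CFU/ml, giving 1.0 × 10^4 cfu per well in LB broth. Compounds tested at up to 1 mg/ml. Plates incubated 24 h. MIC taken as the lowest concentration with no visible growth under a binocular microscope. OD at 655 nm was also read against a blank and the positive control. Streptomycin and ampicillin were the positive controls.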

SMILES | MIC [µM]
CCNc1nnc(Cc2cc(OC)c(OC)cc2S(=O)(=O)N(C)C)o1 | 140 (≈ 51.9 µg/mL)

Each compound was assayed on Bacillus cereus (assay: Antibacterial activity against Bacillus cereus clinical isolate treated for 24 hrs followed by sub-cultivated for 72 hrs by micro dilution method). Conditions: not given.
Format: functional
Procedure, shortened: as §1

SMILES | MBC [µM]
CCNc1nnc(Cc2cc(OC)c(OC)cc2S(=O)(=O)N(C)C)o1 | 270 (≈ 100 µg/mL)

The compounds below were run on Fulvia fulva (assay: Antifungal activity against Fulvia fulva after 72 hrs by serial dilution method). Conditions: not given.
Format: functional
Procedure, shortened: (§4)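 Modified microdilution MIC. Spores were washed from malt agar cultures with sterile 0.85% saline containing 0.1% Tween 80 and adjusted to about 1.0 × 10^5 per 100 µl well in malt broth. Compounds were dissolved in DMSO (1 mg/ml). Plates incubated 72 h at 28 °C. MIC is the lowest concentration with no visible growth under a binocular microscope. Bifonazole and ketoconazole were the references.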

SMILES | MIC [µM]
CCNc1nnc(Cc2cc(OC)c(OC)cc2S(=O)(=O)N(C)C)o1 | 270 (≈ 100 µg/mL)

These compounds were tested on Pseudomonas aeruginosa (assay: Antibacterial activity against Pseudomonas aeruginosa ATCC 27853 treated for 24 hrs followed by sub-cultivated for 72 hrs by micro dilution method). Conditions: not given.
Format: functional
Procedure, shortened: as §1

SMILES | MBC [µM]
CCNc1nnc(Cc2cc(OC)c(OC)cc2S(=O)(=O)N(C)C)o1 | 540 (≈ 200 µg/mL)

Each compound was assayed on Pseudomonas aeruginosa (assay: Antibacterial activity against Pseudomonas aeruginosa ATCC 27853 after 24 hrs by micro dilution method). Conditions: ATCC 27853, 24 h.
Format: functional
Procedure, shortened: as §3

SMILES | MIC [µM]
CCNc1nnc(Cc2cc(OC)c(OC)cc2S(=O)(=O)N(C)C)o1 | 270 (≈ 100 µg/mL)

Each compound was assayed on Escherichia coli (assay: Antibacterial activity against Escherichia coli ATCC 35210 after 24 hrs by micro dilution method). Conditions: ATCC 35210, 24 h.
Format: functional
Procedure, shortened: as §3

SMILES | MIC [µM]
CCNc1nnc(Cc2cc(OC)c(OC)cc2S(=O)(=O)N(C)C)o1 | 140 (≈ 51.9 µg/mL)

These compounds were tested on Aspergillus versicolor (assay: Antifungal activity against Aspergillus versicolor ATCC 11730 treated for 72 hrs followed by sub-cultivated for 5 days by serial dilution method). Conditions: not given.
Format: functional
Procedure, shortened: as §2

SMILES | MFC [µM]
CCNc1nnc(Cc2cc(OC)c(OC)cc2S(=O)(=O)N(C)C)o1 | 400 (≈ 148 µg/mL)

The compounds below were run on Trichoderma viride (assay: Antifungal activity against Trichoderma viride IAM 5061 treated for 72 hrs followed by sub-cultivated for 5 days by serial dilution method). Conditions: not given.
Format: functional
Procedure, shortened: as §2

SMILES | MFC [µM]
CCNc1nnc(Cc2cc(OC)c(OC)cc2S(=O)(=O)N(C)C)o1 | 30 (≈ 11.1 µg/mL)

The compounds below were run on Aspergillus niger (assay: Antifungal activity against Aspergillus niger ATCC 6275 treated for 72 hrs followed by sub-cultivated for 5 days by serial dilution method). Conditions: not given.
Format: functional
Procedure, shortened: as §2

SMILES | MFC [µM]
CCNc1nnc(Cc2cc(OC)c(OC)cc2S(=O)(=O)N(C)C)o1 | 140 (≈ 51.9 µg/mL)

These compounds were tested on Aspergillus niger (assay: Antifungal activity against Aspergillus niger ATCC 6275 after 72 hrs by serial dilution method). Conditions: ATCC 6275, 72 h.
Format: functional
Procedure, shortened: as §4

SMILES | MIC [µM]
CCNc1nnc(Cc2cc(OC)c(OC)cc2S(=O)(=O)N(C)C)o1 | 140 (≈ 51.9 µg/mL)

What follows are compounds tested on Enterobacter cloacae (assay: Antibacterial activity against Enterobacter cloacae human isolate after 24 hrs by micro dilution method). Conditions: not given.
Format: functional
Procedure, shortened: as §3

SMILES | MIC [µM]
CCNc1nnc(Cc2cc(OC)c(OC)cc2S(=O)(=O)N(C)C)o1 | 670 (≈ 248 µg/mL)

Each compound was assayed on Staphylococcus aureus (assay: Antibacterial activity against Staphylococcus aureus ATCC 6538 treated for 24 hrs followed by sub-cultivated for 72 hrs by micro dilution method). Conditions: not given.
Format: functional
Procedure, shortened: as §1

SMILES | MBC [µM]
CCNc1nnc(Cc2cc(OC)c(OC)cc2S(=O)(=O)N(C)C)o1 | 270 (≈ 100 µg/mL)

The compounds below were run on Aspergillus flavus (assay: Antifungal activity against Aspergillus flavus ATCC 9643 treated for 72 hrs followed by sub-cultivated for 5 days by serial dilution method). Conditions: not given.
Format: functional
Procedure, shortened: as §2

SMILES | MFC [µM]
CCNc1nnc(Cc2cc(OC)c(OC)cc2S(=O)(=O)N(C)C)o1 | 400 (≈ 148 µg/mL)

The compounds below were run on Penicillium ochrochloron (assay: Antifungal activity against Penicillium ochrochloron ATCC 9112 after 72 hrs by serial dilution method). Conditions: ATCC 9112, 72 h.
Format: functional
Procedure, shortened: as §4

SMILES | MIC [µM]
CCNc1nnc(Cc2cc(OC)c(OC)cc2S(=O)(=O)N(C)C)o1 | 140 (≈ 51.9 µg/mL)

The compounds below were run on Aspergillus fumigatus (assay: Antifungal activity against Aspergillus fumigatus human isolate treated for 72 hrs followed by sub-cultivated for 5 days by serial dilution method). Conditions: not given.
Format: functional
Procedure, shortened: as §2

SMILES | MFC [µM]
CCNc1nnc(Cc2cc(OC)c(OC)cc2S(=O)(=O)N(C)C)o1 | 270 (≈ 100 µg/mL)

These compounds were tested on Aspergillus versicolor (assay: Antifungal activity against Aspergillus versicolor ATCC 11730 after 72 hrs by serial dilution method). Conditions: ATCC 11730, 72 h.
Format: functional
Procedure, shortened: as §4

SMILES | MIC [µM]
CCNc1nnc(Cc2cc(OC)c(OC)cc2S(=O)(=O)N(C)C)o1 | 140 (≈ 51.9 µg/mL)

Each compound was assayed on Micrococcus flavus (assay: Antibacterial activity against Micrococcus flavus ATCC 10240 after 24 hrs by micro dilution method). Conditions: ATCC 10240, 24 h.
Format: functional
Procedure, shortened: as §3

SMILES | MIC [µM]
CCNc1nnc(Cc2cc(OC)c(OC)cc2S(=O)(=O)N(C)C)o1 | 270 (≈ 100 µg/mL)

The compounds below were run on Penicillium ochrochloron (assay: Antifungal activity against Penicillium ochrochloron ATCC 9112 treated for 72 hrs followed by sub-cultivated for 5 days by serial dilution method). Conditions: not given.
Format: functional
Procedure, shortened: as §2

SMILES | MFC [µM]
CCNc1nnc(Cc2cc(OC)c(OC)cc2S(=O)(=O)N(C)C)o1 | 270 (≈ 100 µg/mL)

Each compound was assayed on Escherichia coli (assay: Antibacterial activity against Escherichia coli ATCC 35210 treated for 24 hrs followed by sub-cultivated for 72 hrs by micro dilution method). Conditions: not given.
Format: functional
Procedure, shortened: as §1

SMILES | MBC [µM]
CCNc1nnc(Cc2cc(OC)c(OC)cc2S(=O)(=O)N(C)C)o1 | 270 (≈ 100 µg/mL)

The compounds below were run on Bacillus cereus (assay: Antibacterial activity against Bacillus cereus clinical isolate after 24 hrs by micro dilution method). Conditions: not given.
Format: functional
Procedure, shortened: as §3

SMILES | MIC [µM]
CCNc1nnc(Cc2cc(OC)c(OC)cc2S(=O)(=O)N(C)C)o1 | 140 (≈ 51.9 µg/mL)

These compounds were tested on Talaromyces funiculosus (assay: Antifungal activity against Penicillium funiculosum ATCC 36839 after 72 hrs by serial dilution method). Conditions: ATCC 36839, 72 h.
Format: functional
Procedure, shortened: as §4

SMILES | MIC [µM]
CCNc1nnc(Cc2cc(OC)c(OC)cc2S(=O)(=O)N(C)C)o1 | 140 (≈ 51.9 µg/mL)

What follows are compounds tested on Trichoderma viride (assay: Antifungal activity against Trichoderma viride IAM 5061 after 72 hrs by serial dilution method). Conditions: IAM 5061, 72 h.
Format: functional
Procedure, shortened: as §4

SMILES | MIC [µM]
CCNc1nnc(Cc2cc(OC)c(OC)cc2S(=O)(=O)N(C)C)o1 | 30 (≈ 11.1 µg/mL)

The compounds below were run on Talaromyces funiculosus (assay: Antifungal activity against Penicillium funiculosum ATCC 36839 treated for 72 hrs followed by sub-cultivated for 5 days by serial dilution method). Conditions: not given.
Format: functional
Procedure, shortened: as §2

SMILES | MFC [µM]
CCNc1nnc(Cc2cc(OC)c(OC)cc2S(=O)(=O)N(C)C)o1 | 270 (≈ 100 µg/mL)

Each compound was assayed on Enterobacter cloacae (assay: Antibacterial activity against Enterobacter cloacae human isolate treated for 24 hrs followed by sub-cultivated for 72 hrs by micro dilution method). Conditions: not given.
Format: functional
Procedure, shortened: as §1

SMILES | MBC [µM]
CCNc1nnc(Cc2cc(OC)c(OC)cc2S(=O)(=O)N(C)C)o1 | 670 (≈ 248 µg/mL)

Each compound was assayed on Listeria monocytogenes (assay: Antibacterial activity against Listeria monocytogenes NCTC 7973 after 24 hrs by micro dilution method). Conditions: NCTC 7973, 24 h.
Format: functional
Procedure, shortened: as §3

SMILES | MIC [µM]
CCNc1nnc(Cc2cc(OC)c(OC)cc2S(=O)(=O)N(C)C)o1 | 270 (≈ 100 µg/mL)

The compounds below were run on Aspergillus fumigatus (assay: Antifungal activity against Aspergillus fumigatus human isolate after 72 hrs by serial dilution method). Conditions: not given.
Format: functional
Procedure, shortened: as §4

SMILES | MIC [µM]
CCNc1nnc(Cc2cc(OC)c(OC)cc2S(=O)(=O)N(C)C)o1 | 270 (≈ 100 µg/mL)

Each compound was assayed on Aspergillus flavus (assay: Antifungal activity against Aspergillus flavus ATCC 9643 after 72 hrs by serial dilution method). Conditions: ATCC 9643, 72 h.
Format: functional
Procedure, shortened: as §4

SMILES | MIC [µM]
CCNc1nnc(Cc2cc(OC)c(OC)cc2S(=O)(=O)N(C)C)o1 | 140 (≈ 51.9 µg/mL)

Each compound was assayed on Staphylococcus aureus (assay: Antibacterial activity against Staphylococcus aureus ATCC 6538 after 24 hrs by micro dilution method). Conditions: ATCC 6538, 24 h.
Format: functional
Procedure, shortened: as §3

SMILES | MIC [µM]
CCNc1nnc(Cc2cc(OC)c(OC)cc2S(=O)(=O)N(C)C)o1 | 140 (≈ 51.9 µg/mL)
